Source: paper PMC12789443 (Nature Communications, 2025)

Key:
[1] = tested on: E. coli ATCC25922 persister cells; test: Killing efficacy on persister cells; assay type: cell-based; conditions: ampicillin 8×MIC
[2] = tested on: E. coli ATCC25922; test: Mice wound; assay type: in vivo; conditions: topical, 15 μL of 4 mg/mL every 4 h, 3 times
Procedure, shortened: (§1)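 Female ICR mice (6–8 weeks), pentobarbital-anaesthetised (75 mg/kg ip), backs shaved; 6-mm full-thickness punch wounds. Bacteria grown in LB (37 °C, 9 h) and dropped onto wounds in saline: S. aureus 3 × 10^6 or E. coli 1 × 10^8 CFU/mL. Treatment in saline started 24 h post-infection; saline controls. Wound tissue excised 4 h after final application for CFU counts; n = 10.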

[3] = tested on: S. aureus USA300 LAC; test: In vitro bacterial killing kinetics; assay type: cell-based; conditions: exponential growth phase; PBGProOx20 2×MIC and 4×MIC, vancomycin 4×MIC
[4] = tested on: S. aureus USA300 LAC; test: Mice wound; assay type: in vivo; conditions: topical, 15 μL of 4 mg/mL every 4 h, 3 times
Procedure, shortened: as §1

[5] = tested on: S. aureus USA300 LAC biofilm; test: Anti-biofilm assay; assay type: cell-based
[6] = tested on: S. aureus USA300 LAC; test: Mice meningitis model; assay type: in vivo; conditions: 40 mg/kg intraperitoneal daily, 6 times; saline 17%
[7] = tested on: S. aureus USA300 LAC; test: Mice subcutaneous infection model; assay type: in vivo; conditions: 4 mg/mL every 12 h, 3 times
[8] = tested on: S. aureus-PBGProOx20-P32, S. aureus-ciprofloxacin-P32; test: Cross resistance; assay type: cell-based; conditions: 0.5×MIC, P32 bacteria tested against antibiotics
[9] = tested on: S. aureus USA300 persister cells; test: Killing efficacy on persister cells; assay type: cell-based; conditions: ciprofloxacin 10×MIC
[10] = tested on: E. coli ATCC25922; test: Mice meningitis model; assay type: in vivo; conditions: 40 mg/kg intraperitoneal daily, 6 times; saline 17%
[11] = tested on: E. coli-PBGProOx20-P32, E. coli-moxifloxacin-P32; test: Cross resistance; assay type: cell-based; conditions: 0.5×MIC, P32 bacteria tested against antibiotics
[12] = tested on: E. coli ATCC25922; test: Drug resistance study; assay type: cell-based; conditions: continuous treatment at 0.5×MIC
[13] = tested on: E. coli ATCC25922 biofilm; test: Anti-biofilm assay; assay type: cell-based

CC1(C)S[C@@H]2[C@H](NC(=O)[C@H](N)c3ccccc3)C(=O)N2[C@H]1C(=O)O [Ampicillin, ampicillin]
persister cell viability under antibiotic [1]: maintained sustained viability

C[C@@H](O)[C@H]1C(=O)N2C(C(=O)O)=C(SCCN=CN)C[C@H]12 [Imipenem, imipenem]
reduction of bacteria in infected wounds [2]: 2.1 logs

CN[C@H](CC(C)C)C(=O)N[C@H]1C(=O)N[C@@H](CC(N)=O)C(=O)N[C@H]2C(=O)N[C@H]3C(=O)N[C@H](C(=O)N[C@H](C(=O)O)c4cc(O)cc(O)c4-c4cc3ccc4O)[C@H](O)c3ccc(c(Cl)c3)Oc3cc2cc(c3O[C@@H]2O[C@H](CO)[C@@H](O)[C@H](O)[C@H]2O[C@H]2C[C@](C)(N)[C@H](O)[C@H](C)O2)Oc2ccc(cc2Cl)[C@H]1O [Vancomycin, vancomycin]
eradication in time-killing kinetics [3]: unable to eradicate S. aureus | reduction of bacteria in infected wounds [4]: 1.2 logs | concentration eradicating mature biofilm [5]: poor anti-biofilm activity | survival rate, meningitis [6]: 50% | reduction of bacterial load in infected skin [7]: less than 0.5 log CFU/g

O=C(O)c1cn(C2CC2)c2cc(N3CCNCC3)c(F)cc2c1=O [ciprofloxacin]
cross-resistance of bacteria treated for 32 passages [8]: acquired resistance to four quinolone antibiotics and ampicillin | persister cell viability under antibiotic [9]: maintained sustained viability

C[C@@H](O)[C@H]1C(=O)N2C(C(=O)O)=C(S[C@@H]3CN[C@H](C(=O)N(C)C)C3)[C@H](C)[C@H]12 [meropenem]
survival rate, meningitis [10]: 100%

COc1c(N2C[C@@H]3CCCN[C@@H]3C2)c(F)cc2c(=O)c(C(=O)O)cn(C3CC3)c12 [moxifloxacin]
cross-resistance of bacteria treated for 32 passages [11]: acquired resistance to four quinolone antibiotics and ampicillin | increase in MIC after 32 passages [12]: 32 fold

colistin
concentration eradicating mature biofilm [13]: 256 ×MIC
